# According to ChEMBL document CHEMBL1140002, “Synthesis and biological evaluation of (R)-N-(diarylmethylthio/sulfinyl)ethyl/propyl-piperidine-3-carboxylic acid hydrochlorides as novel GABA uptake inhibitors” (Bioorg Med Chem Lett, 2007):
# Where a name gives a salt, the structure may show the parent alone.
# Molecular target: Sodium- and chloride-dependent GABA transporter 1 (Mus musculus, UniProt P31648)
# Assay: Inhibition of [3H]GABA uptake at mouse GAT1 expressed in D8 cells
# Assay type: cell-based
# In short: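 D8 cells in RPMI1640 with 10% FBS grown to near confluence (~60,000 cells/well), rinsed with PBS, pre-incubated 10 min at rt in HBSS. Stopped by aspirating HBSS, three rapid cold PBS washes, cells solubilized in 2 N NaOH; uptake quantified by liquid scintillation counting.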
row,Compound,IC50
1,COc1ccc(C(c2ccc(OC)cc2)[S+]([O-])CCN2CCC[C@@H](C(=O)O)C2)cc1 (stereo partly drawn),589 µM
2,COc1ccc(C(SCCCN2CCC[C@@H](C(=O)O)C2)c2ccc(OC)cc2)cc1,120 µM
3,Cc1ccsc1C(=CCCN1CCC[C@@H](C(=O)O)C1)c1sccc1C [TIAGABINE HYDROCHLORIDE],0.08 µM
4,O=C(O)[C@@H]1CCCN(CCCSC(c2ccccc2)c2ccccc2)C1,11.6 µM
5,Cc1ccc(C(SCCN2CCC[C@@H](C(=O)O)C2)c2ccc(C)cc2)cc1,240 µM
6,Cc1ccccc1C(SCCN1CCC[C@@H](C(=O)O)C1)c1cccc(C)c1C (stereo partly drawn),2130 µM
7,Cc1ccc(C(SCCCN2CCC[C@@H](C(=O)O)C2)c2ccc(C)cc2)cc1,15.8 µM
8,O=C(O)[C@@H]1CCCN(CC[S+]([O-])C(c2ccccc2)c2ccccc2)C1 (stereo partly drawn),0.92 µM
9,Cc1ccccc1C(c1cccc(C)c1C)[S+]([O-])CCN1CCC[C@@H](C(=O)O)C1 (stereo partly drawn),105 µM
10,Cc1ccc(C(c2ccc(C)cc2)[S+]([O-])CCN2CCC[C@@H](C(=O)O)C2)cc1 (stereo partly drawn),1.18 µM
11,O=C(O)[C@@H]1CCCN(CCSC(c2ccccc2)c2ccccc2)C1,1600 µM
12,COc1ccc(C(SCCN2CCC[C@@H](C(=O)O)C2)c2ccc(OC)cc2)cc1,4800 µM
13,Cc1ccccc1C(SCCCN1CCC[C@@H](C(=O)O)C1)c1cccc(C)c1C (stereo partly drawn),16.9 µM
